ChEMBL document CHEMBL4017489, “Design, Synthesis, and Evaluation of New Selective NM23-H2 Binders as c-MYC Transcription Inhibitors via Disruption of the NM23-H2/G-Quadruplex Interaction” (J Med Chem, 2017)
The source made the active and inactive calls. The calls are words filed in the database; no cut-off is given here.

Assays:
[1] = Binding affinity to Htg21 telomeric G-quadruplex DNA (unknown origin) at 40 uM after 30 mins by SPR analysis
[2] = Binding affinity to biotin-labeled 18-mer duplex DNA hairpin (unknown origin) at 40 uM after 30 mins by SPR analysis
[3] = target: T1, Nucleoside diphosphate kinase B (Homo sapiens, UniProt P22392); assay: Binding affinity to NM23-H2 (unknown origin) up to 40 uM by SPR analysis
T1 sequence (P22392 whole entry): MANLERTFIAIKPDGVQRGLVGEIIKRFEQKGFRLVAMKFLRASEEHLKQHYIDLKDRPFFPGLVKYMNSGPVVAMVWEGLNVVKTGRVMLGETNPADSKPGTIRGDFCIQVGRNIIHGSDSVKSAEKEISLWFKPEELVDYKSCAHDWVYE

[4] = target: T1, Nucleoside diphosphate kinase B; assay: Binding affinity to N-terminal NT-647-NHS labeled NM23-H2 (unknown origin) after 30 mins by MST analysis
Method in brief: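 NM23-H2 N-terminally labeled with RED-NHS dye (20 μM protein, 30 min dark, RT), free dye removed; 200 nM labeled protein with compound from 500 μM, 16 twofold steps, 30 min RT in 50 mM Tris-HCl pH 7.4, 150 mM NaCl, 10 mM MgCl2, 0.05% Tween-20; KD at half-plateau.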

[5] = target: T1, Nucleoside diphosphate kinase B; assay: Binding affinity to NM23-H2 (unknown origin) by SPR analysis
[6] = target: T1, Nucleoside diphosphate kinase B; assay: Binding affinity to NM23-H2 (unknown origin) assessed as ratio of Kd for protein interaction with biotin-labeled Pu22 c-myc G-quadruplex DNA in presence and absence of compound after 1 hr by ELISA

Row | SMILES | Activity [1] | Activity [2] | Activity [3] | Kd [4] [µM] | Kd [5] [µM] | Ratio [6]
1 | CCN(CC)CCCNc1cc2nc3n(c(=O)c2cc1F)CC/C3=C\c1ccccc1OC | inactive | inactive | inactive | 72.8 | – | –
2 | CCN(CC)CCCNc1cc2nc3n(c(=O)c2cc1F)CC/C3=C\c1ccc(N2CCCCC2)cc1 | inactive | inactive | inactive | – | – | –
3 | CC(C)c1ccc(/C=C2\CCn3c2nc2cc(NCCCN4CCOCC4)c(F)cc2c3=O)cc1 | inactive | inactive | inactive | – | – | –
4 | O=Cc1ccc(/C=C2\CCn3c2nc2cc(NCCCN4CCOCC4)c(F)cc2c3=O)cc1 | inactive | inactive | – | – | 38 | –
5 | O=c1c2cc(F)c(N3CCOCC3)cc2nc2n1CC/C2=C\c1ccc(OCc2ccccc2)cc1O | inactive | inactive | inactive | 56 | – | –
6 | CCN(CC)c1ccc(/C=C2\CCn3c2nc2cc(NCCCN4CCOCC4)c(F)cc2c3=O)cc1 | inactive | inactive | inactive | – | – | –
7 | CCN(CC)CCCNc1cc2nc3n(c(=O)c2cc1F)CC/C3=C\c1ccc(C(F)(F)F)cc1 | inactive | inactive | inactive | 59.4 | – | –
8 | CCN(CC)c1ccc(/C=C2\CCn3c2nc2cc(NCCN(C)C)c(F)cc2c3=O)cc1 | inactive | inactive | inactive | 45.7 | – | –
9 | CCN(CC)CCCNc1cc2nc3n(c(=O)c2cc1F)CC/C3=C\c1ccc(N2CCOCC2)cc1 | inactive | inactive | inactive | 55.3 | – | –
10 | O=c1c2cc(F)c(NCCCN3CCOCC3)cc2nc2n1CC/C2=C\c1ccc(N2CCCCC2)cc1 | inactive | inactive | inactive | – | – | –
11 | O=c1c2cc(F)c(NCCCN3CCOCC3)cc2nc2n1CC/C2=C\c1ccc(C(F)(F)F)cc1 | inactive | inactive | inactive | – | – | –
12 | O=c1c2cc(F)c(NCCCN3CCOCC3)cc2nc2n1CC/C2=C\c1ccc(F)cc1 | inactive | inactive | inactive | 44.2 | – | –
13 | O=c1c2cc(F)c(NCCCN3CCOCC3)cc2nc2n1CC/C2=C\c1ccc(N2CCOCC2)cc1 | inactive | inactive | inactive | – | – | –
14 | CCN(CC)CCCNc1cc2nc3n(c(=O)c2cc1F)CC/C3=C\c1ccc(F)cc1 | inactive | inactive | inactive | 61.6 | – | –
15 | CN(C)CCNc1cc2nc3n(c(=O)c2cc1F)CC/C3=C\c1ccc(C=O)cc1 | inactive | inactive | inactive | 68 | – | –
16 | CCN(CC)CCCNc1cc2nc3n(c(=O)c2cc1F)CC/C3=C\c1ccc(C(C)C)cc1 | inactive | inactive | inactive | – | – | –

Further lines, results first:

Row | Activity [1] | Activity [2] | Activity [3] | Kd [4] [µM] | Kd [5] [µM] | Ratio [6] | SMILES
17 | inactive | inactive | – | 16.3 | 12.4 | – | CN(C)CCCNc1cc2nc3n(c(=O)c2cc1F)CC/C3=C\c1ccc(Oc2ccccc2)cc1
18 | inactive | inactive | – | 20.8 | 13.8 | 2.1 to 2.6 | CCN(CC)CCCNc1cc2nc3n(c(=O)c2cc1F)CC/C3=C\c1ccc(/C=C/c2ccccn2)cc1
19 | inactive | inactive | – | 16.5 | 13.3 | – | COc1cc(/C=C2\CCn3c2nc2cc(NCCCN(C)C)c(F)cc2c3=O)cc(OC)c1O
20 | inactive | inactive | – | 23.6 | 18.5 | – | COc1cc(/C=C2\CCn3c2nc2cc(NCCCN4CCOCC4)c(F)cc2c3=O)cc(OC)c1OC
21 | inactive | inactive | – | 25.8 | 16.7 | > 3 | CCN(CC)CCCNc1cc2nc3n(c(=O)c2cc1F)CC/C3=C\c1ccc(OCc2ccccc2)c(O)c1
22 | inactive | inactive | – | 16.1 | 13.2 | > 3 | CN(C)CCCNc1cc2nc3n(c(=O)c2cc1F)CC/C3=C\c1ccc(OCc2ccccc2)c(O)c1
23 | inactive | inactive | – | 15.4 | 9.6 | > 3 | CC(C)Oc1ccc(/C=C2\CCn3c2nc2cc(NCCCN(C)C)c(F)cc2c3=O)cc1
24 | inactive | inactive | – | 23.5 | 15.4 | – | CCN(CC)CCCNc1cc2nc3n(c(=O)c2cc1F)CC/C3=C\c1ccc(OC)cc1
25 | inactive | inactive | – | 7.6 | 12.2 | > 3 | O=c1c2cc(F)c(NCCN3CCCCC3)cc2nc2n1CC/C2=C\c1ccc(OCc2ccccc2)cc1O
26 | inactive | inactive | – | 11.7 | 13.9 | 2.1 to 2.6 | CCN(CC)CCCNc1cc2nc3n(c(=O)c2cc1F)CC/C3=C\c1ccc(N(CC)CC)cc1O
27 | inactive | inactive | inactive | 27.5 | – | – | C#CCOc1ccc(/C=C2\CCn3c2nc2cc(NCCN(C)C)c(F)cc2c3=O)cc1
28 | inactive | inactive | – | 21 | 20.6 | – | CCCOc1ccc(/C=C2\CCn3c2nc2cc(NCCCN(C)C)c(F)cc2c3=O)cc1
29 | inactive | inactive | – | 8.9 | 25.6 | – | C#CCOc1ccc(/C=C2\CCn3c2nc2cc(NCCCN(C)C)c(F)cc2c3=O)cc1
30 | inactive | inactive | – | 18.4 | 16.8 | 2.1 to 2.6 | COc1cc(/C=C2\CCn3c2nc2cc(NCCCN(C)C)c(F)cc2c3=O)cc(OC)c1OC
31 | inactive | inactive | – | 19.2 | 15.8 | – | COc1ccc(/C=C2\CCn3c2nc2cc(NCCCN(C)C)c(F)cc2c3=O)cc1OC
32 | inactive | inactive | – | 10.7 | 9.2 | – | CN(C)CCCNc1cc2nc3n(c(=O)c2cc1F)CC/C3=C\c1ccc(O)c(O)c1
33 | inactive | inactive | – | 16.9 | 14.3 | – | O=c1c2cc(F)c(NCCCN3CCOCC3)cc2nc2n1CC/C2=C\c1ccc(OCc2ccccc2)cc1O
34 | inactive | inactive | – | 25.1 | 17.1 | – | CCN(CC)CCCNc1cc2nc3n(c(=O)c2cc1F)CC/C3=C\c1ccc(OC)c(OC)c1
35 | inactive | inactive | – | 25.6 | 28.4 | – | COc1ccc(/C=C2\CCn3c2nc2cc(NCCCN4CCOCC4)c(F)cc2c3=O)cc1
36 | inactive | inactive | – | 28.2 | 16.3 | – | CCN(CC)CCCNc1cc2nc3n(c(=O)c2cc1F)CC/C3=C\c1cc(OC)c(OC)c(OC)c1
